Laboratory results as given in the array DNA melting data of Ke et al. (doi:10.1101/2024.01.08.574731).

Columns and labels:
[1] = folding enthalpy; higher = less favourable; fluorescence melt of hairpins on a sequencing array, two-state fit; details: sodium 0.088 M
Summary of the method: (§1)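 On a sequenced MiSeq flow cell, library hairpins with annealed Cy3 and quencher oligos were imaged for Cy3 fluorescence in 2.5 °C steps up to 60 °C, in 50 mM Na-HEPES pH 8.0, 25 mM NaCl. Normalisation used pre-quench Cy3 and control constructs. Bootstrapped two-state fits gave melting temperature and folding enthalpy, combined by inverse variance across four replicates and with fitted temperatures raised by 9.35 °C to match UV melts.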

[2] = melting temperature; fluorescence melt of hairpins on a sequencing array, two-state fit, raised by 9.35 °C to match UV melts; details: sodium 0.088 M
Summary of the method: as §1

Row | Sequence | folding enthalpy [1] | Tm [2]
1 | GATCTCATAGAGATC ((((((...)))))) | -38.3 kcal/mol | 55.2 °C
2 | GATCTCATCGGAGATC ((((((....)))))) | -36.1 kcal/mol | 52.8 °C
3 | GATCTCATGGGAGATC ((((((....)))))) | -37 kcal/mol | 54 °C
4 | GATCTCATTAGAGATC ((((((....)))))) | -35 kcal/mol | 57.1 °C
5 | GATCTCCAAAGAGATC ((((((....)))))) | -35.6 kcal/mol | 52.5 °C
6 | GATCTCCACAGAGATC ((((((....)))))) | -32.4 kcal/mol | 55.7 °C
7 | GATCTCCACGAGATC ((((((...)))))) | -42 kcal/mol | 53.6 °C
8 | GATCTCCATCGAGATC ((((((....)))))) | -34.4 kcal/mol | 50.7 °C
9 | GATCTCCATGAGATC ((((((...)))))) | -42.1 kcal/mol | 53.3 °C
10 | GATCTCCCATGAGATC ((((((....)))))) | -34.4 kcal/mol | 51.6 °C
11 | GATCTCCCCCGAGATC ((((((....)))))) | -36 kcal/mol | 51.5 °C
12 | GATCTCCCGAGAGATC ((((((....)))))) | -38.6 kcal/mol | 52.7 °C
13 | GATCTCCCTGAGATC ((((((...)))))) | -34.7 kcal/mol | 55.3 °C
14 | GATCTCCGAAAGGAAATC (((.(((....))).))) | -25.1 kcal/mol | 34.2 °C
15 | GATCTCCGAAGAGATC ((((((....)))))) | -40.6 kcal/mol | 54 °C
16 | GATCTCCGAGAGATC ((((((...)))))) | -35.2 kcal/mol | 51 °C
17 | GATCTCCTAAGAGATC ((((((....)))))) | -42.6 kcal/mol | 53.6 °C
18 | GATCTCCTAGAGATC ((((((...)))))) | -35.1 kcal/mol | 53 °C
19 | GATCTCCTCTGAGATC ((((((....)))))) | -31.3 kcal/mol | 51.8 °C
20 | GATCTCGAACGAGATC ((((((....)))))) | -40.8 kcal/mol | 60.2 °C
21 | GATCTCGAATGAGATC ((((((....)))))) | -39.5 kcal/mol | 57.5 °C
22 | GATCTCGATAGAGATC ((((((....)))))) | -36 kcal/mol | 66.8 °C
23 | GATCTCGCAGGAGATC ((((((....)))))) | -50.6 kcal/mol | 57.5 °C
24 | GATCTCGCCGGAGATC ((((((....)))))) | -35.5 kcal/mol | 54.4 °C

Row | Sequence | folding enthalpy [1] | Tm [2]
25 | GATCTCGCGAGAGATC ((((((....)))))) | -42.1 kcal/mol | 64.2 °C
26 | GATCTCGGAAACGGGATC ((((.((....)).)))) | -35 kcal/mol | 51.3 °C
27 | GATCTCGGCGGAGATC ((((((....)))))) | -48.8 kcal/mol | 55.4 °C
28 | GATCTCGGGTGAGATC ((((((....)))))) | -30 kcal/mol | 52.2 °C
29 | GATCTCGTTGAGATC ((((((...)))))) | -37.8 kcal/mol | 54.9 °C
30 | GATCTCTACCGAGATC ((((((....)))))) | -37.1 kcal/mol | 51.7 °C
31 | GATCTCTAGGGAGATC ((((((....)))))) | -39.7 kcal/mol | 53.1 °C
32 | GATCTCTATGAGATC ((((((...)))))) | -31.3 kcal/mol | 54.6 °C
33 | GATCTCTCGTGAGATC ((((((....)))))) | -40 kcal/mol | 52.5 °C
34 | GATCTCTGAAGAGATC ((((((....)))))) | -35.2 kcal/mol | 54.2 °C
35 | GATCTCTGCGGAGATC ((((((....)))))) | -43.7 kcal/mol | 55.9 °C
36 | GATCTCTGGCGAGATC ((((((....)))))) | -33.6 kcal/mol | 51.6 °C
37 | GATCTCTGGGGAGATC ((((((....)))))) | -41.2 kcal/mol | 56.4 °C
38 | GATCTCTGGTGAGATC ((((((....)))))) | -34.1 kcal/mol | 52.4 °C
39 | GATCTCTGTAGAGATC ((((((....)))))) | -44.1 kcal/mol | 56.5 °C
40 | GATCTCTTAAGAGATC ((((((....)))))) | -37.3 kcal/mol | 54.2 °C
41 | GATCTCTTTGAGATC ((((((...)))))) | -32.1 kcal/mol | 55.8 °C
42 | GATCTGAACCCAGATC ((((((....)))))) | -28.8 kcal/mol | 46.1 °C
43 | GATCTGAAGCAGATC ((((((...)))))) | -27.9 kcal/mol | 45.7 °C
44 | GATCTGAAGCCAGATC ((((((....)))))) | -33.2 kcal/mol | 45.5 °C
45 | GATCTGAAGGCAGATC ((((((....)))))) | -41.9 kcal/mol | 45.3 °C
46 | GATCTGAATACAGATC ((((((....)))))) | -39.7 kcal/mol | 47.7 °C
47 | GATCTGACTGCAGATC ((((((....)))))) | -23.7 kcal/mol | 47 °C
48 | GATCTGAGAGCAGATC ((((((....)))))) | -37.2 kcal/mol | 46.1 °C

Row | Sequence | folding enthalpy [1] | Tm [2]
49 | GATCTGAGATCAGATC ((((((....)))))) | -36.1 kcal/mol | 49.2 °C
50 | GATCTGAGCCAGATC ((((((...)))))) | -41.7 kcal/mol | 47 °C
51 | GATCTGAGTACAGATC ((((((....)))))) | -30.9 kcal/mol | 49.6 °C
52 | GATCTGAGTGCAGATC ((((((....)))))) | -31.1 kcal/mol | 49.2 °C
53 | GATCTGATAGCAGATC ((((((....)))))) | -34.4 kcal/mol | 46.8 °C
54 | GATCTGATCCAGATC ((((((...)))))) | -35.2 kcal/mol | 47.6 °C
55 | GATCTGATCCCAGATC ((((((....)))))) | -27.2 kcal/mol | 47 °C
56 | GATCTGATCTCAGATC ((((((....)))))) | -37.1 kcal/mol | 51.1 °C
57 | GATCTGATGCCAGATC ((((((....)))))) | -33.4 kcal/mol | 47.5 °C
58 | GATCTGATTCAGATC ((((((...)))))) | -35.8 kcal/mol | 48.7 °C
59 | GATCTGCAAACAGATC ((((((....)))))) | -35.9 kcal/mol | 48.5 °C
60 | GATCTGCAACAGATC ((((((...)))))) | -28.8 kcal/mol | 46.3 °C
61 | GATCTGCACGCAGATC ((((((....)))))) | -33.1 kcal/mol | 58.8 °C
62 | GATCTGCAGGCAGATC ((((((....)))))) | -32.7 kcal/mol | 60.2 °C
63 | GATCTGCATACAGATC ((((((....)))))) | -43.2 kcal/mol | 52.1 °C
64 | GATCTGCATGCAGATC ((((((....)))))) | -46.5 kcal/mol | 62.4 °C
65 | GATCTGCCAACAGATC ((((((....)))))) | -38.3 kcal/mol | 50 °C
66 | GATCTGCCGCAGATC ((((((...)))))) | -41.5 kcal/mol | 48.1 °C
67 | GATCTGCCGGCAGATC ((((((....)))))) | -53.3 kcal/mol | 62.3 °C
68 | GATCTGCCTCAGATC ((((((...)))))) | -29.1 kcal/mol | 48.7 °C
69 | GATCTGCGAACAGATC ((((((....)))))) | -33.5 kcal/mol | 49.4 °C
70 | GATCTGCGATCAGATC ((((((....)))))) | -33.9 kcal/mol | 47.1 °C
71 | GATCTGCGCGCAGATC ((((((....)))))) | -50.8 kcal/mol | 66.7 °C
72 | GATCTGCGGCCAGATC ((((((....)))))) | -27.4 kcal/mol | 48.6 °C

Row | Sequence | folding enthalpy [1] | Tm [2]
73 | GATCTGCGTCCAGATC ((((((....)))))) | -30.1 kcal/mol | 48.3 °C
74 | GATCTGCTCTCAGATC ((((((....)))))) | -36.6 kcal/mol | 48.4 °C
75 | GATCTGGAATCAGATC ((((((....)))))) | -40.5 kcal/mol | 54.3 °C
76 | GATCTGGACACAGATC ((((((....)))))) | -38.8 kcal/mol | 58.5 °C
77 | GATCTGGACCAGATC ((((((...)))))) | -39.7 kcal/mol | 49.9 °C
78 | GATCTGGACCCAGATC ((((((....)))))) | -43.8 kcal/mol | 53 °C
79 | GATCTGGACGCAGATC ((((((....)))))) | -47 kcal/mol | 51.3 °C
80 | GATCTGGAGCCAGATC ((((((....)))))) | -37.6 kcal/mol | 49.5 °C
81 | GATCTGGATTCAGATC ((((((....)))))) | -39.3 kcal/mol | 48.6 °C
82 | GATCTGGCCGCAGATC ((((((....)))))) | -36 kcal/mol | 52.3 °C
83 | GATCTGGCGCAGATC ((((((...)))))) | -27.4 kcal/mol | 47.5 °C
84 | GATCTGGCGCCAGATC ((((((....)))))) | -47.8 kcal/mol | 60.5 °C
85 | GATCTGGCTTCAGATC ((((((....)))))) | -37.8 kcal/mol | 50.6 °C
86 | GATCTGGGAAACCAGATC (((((((....))))))) | -45.4 kcal/mol | 58.5 °C
87 | GATCTGGGAAACCAGGTC ((.((((....)))).)) | -25 kcal/mol | 48.4 °C
88 | GATCTGGGAGCAGATC ((((((....)))))) | -35.4 kcal/mol | 53.8 °C
89 | GATCTGGGATCAGATC ((((((....)))))) | -40.7 kcal/mol | 53.3 °C
90 | GATCTGGGCCCAGATC ((((((....)))))) | -56.3 kcal/mol | 58.9 °C
91 | GATCTGGTAACAGATC ((((((....)))))) | -27 kcal/mol | 60.5 °C
92 | GATCTGGTGCAGATC ((((((...)))))) | -31.1 kcal/mol | 49.5 °C
93 | GATCTGGTTTCAGATC ((((((....)))))) | -35.9 kcal/mol | 51.1 °C
94 | GATCTGTAACAGATC ((((((...)))))) | -33.5 kcal/mol | 48.6 °C
95 | GATCTGTAGCAGATC ((((((...)))))) | -37.4 kcal/mol | 47.3 °C
96 | GATCTGTCATCAGATC ((((((....)))))) | -38.1 kcal/mol | 50.1 °C
